Neddyl block = cullin neddylation inhibition; P61081+Q13564; calls only at 25 µM; TR-FRET cullin neddylation, biochemical; 360,000 tested, 0.58% active; AID 651699; in the data active = inhibition above about 36%
RAD52 anneal inh = inhibitors of human RAD52 DNA annealing. P43351. recombinant RAD52 DNA annealing, FRET fluorescence. AID 651710. inhibition, % at 18.7 µM. 360,000 tested, 0.46% active;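 active = every replicate showing at least 50% inhibition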
Target sequence (P43351 whole entry, looked up): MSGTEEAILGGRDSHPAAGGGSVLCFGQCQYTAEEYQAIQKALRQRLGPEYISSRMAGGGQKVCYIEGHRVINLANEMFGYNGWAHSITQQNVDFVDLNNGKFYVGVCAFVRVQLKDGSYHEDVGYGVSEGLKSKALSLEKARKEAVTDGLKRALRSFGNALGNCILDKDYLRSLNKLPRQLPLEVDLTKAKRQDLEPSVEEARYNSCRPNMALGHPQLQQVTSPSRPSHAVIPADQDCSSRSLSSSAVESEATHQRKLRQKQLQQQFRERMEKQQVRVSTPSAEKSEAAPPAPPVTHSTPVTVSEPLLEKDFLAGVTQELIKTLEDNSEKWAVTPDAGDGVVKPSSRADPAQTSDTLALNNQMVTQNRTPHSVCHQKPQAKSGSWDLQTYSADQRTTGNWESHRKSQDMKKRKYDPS
Apaf1 inhib = human Apaf-1 inhibition; O14727; reconstituted apoptosome caspase-3 activity, DEVD-Rh110 fluorescence; inhibition, % at 20 µM; 330,000 tested, 0.71% active; active = inhibition of at least 40% at 20 µM;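 note: plate controls were DMSO wells for no effect and DEVD-CHO caspase inhibitor wells for full effect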
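Material: biochemical Apaf-1 apoptosome reconstitution. Medium: Hepes buffer, pH 7.5. Also added: cytochrome c activation, bis-DEVD rhodamine 110 substrate. Timing: 30 min compound preincubation, 50 min activation, room temperature. Measured by: rhodamine 110 fluorescence at Ex 480/Em 540 nm.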
FID counter = counter-screen for HCV NS3 helicase inhibitors: DNA intercalator displacement | DNA fluorescent intercalator displacement, fluorescence | inhibition, % at 7.9 µM | 290,000 tested, 0.17% active; in the data active = inhibition above about 37%;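 note: 0% = vehicle and 100% = reference compound; higher means more ethidium bromide displaced from hairpin DNA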
UBC13 polyUb = human UBC13 polyubiquitination inhibition; P61088; UBC13 polyubiquitin chain formation, TR-FRET; inhibition, % at 20 µM; 330,000 tested, 0.47% active; AID 485273; in the data active = inhibition above about 45%, passing the limit was not always enough
Target sequence (P61088 whole entry, looked up): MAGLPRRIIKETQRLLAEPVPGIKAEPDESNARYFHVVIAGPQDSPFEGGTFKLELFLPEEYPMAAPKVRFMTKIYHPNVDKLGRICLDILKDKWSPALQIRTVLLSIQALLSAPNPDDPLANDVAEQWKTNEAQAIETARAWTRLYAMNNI
RAD54 inh = RAD54 (human) branch migration inhibition. inhibition, % at 10.4 µM. 360,000 tested, 0.14% active. RAD54 Holliday junction branch migration, FAM/BHQ fluorescence;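 active = mean normalized replicate activity at least 40 and at least half of replicates scoring 40 or more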;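 note: 0% = median of neutral control wells and 100% = median of positive control wells; inhibitors cause a drop in the FAM fluorescence signal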
RAD52 DNA ctr = counter-screen for RAD52 inhibitors: DNA binding compounds; shares compounds with RAD52 anneal inh; Salmon sperm DNA/acridine orange FP displacement; AC50, µM; 1,000 tested, 8% active; AID 652128;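 active = fitted half-maximal concentration for signal loss at or below twice the highest dose tested, in every separate run, actives reach about 64 µM in these data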
Active calls of the source: *; i = inactive; ? = inconclusive; . = no result shown. Most compounds without a hit are left out; they make up all but 1.6% or so of the library.

SMILES	Neddyl block	RAD52 anneal inh	Apaf1 inhib	FID counter	UBC13 polyUb	RAD54 inh	RAD52 DNA ctr
CN(C)C(=O)C[C@@H]1C[C@H]2c3cc(NC(=O)NC4CCCCC4)ccc3O[C@H]2[C@H](CO)O1	.	-4	.	.	.	-2	.
Cc1ccc(-c2nc(C(=O)NCCCN3CCOCC3)cc3c2[nH]c2ccccc23)cc1	i	94*	38	10	33	30	i
CC(=O)NC[C@@H]1[C@@H](c2ccccc2)[C@@H](CO)N1C(=O)Cc1ccncc1	.	-14	.	.	.	0	.
Nc1nonc1C(=O)NCCNCc1ccccc1OCc1ccccc1F	i	.	17	21	8	-13	.
O=C([C@@H]1[C@@H](CO)[C@@H]2Cn3c(cccc3=O)[C@@H]2N1CCC(F)(F)F)N1CCCCC1	.	-11	.	.	.	12	.
OCCCNc1c2ccccc2nc2ccccc12	i	95*	3	45*	-12	97*	53µM*
CCOC(=O)c1c(C)n(CC(O)CN(C)C)c2cc(Br)c(OC)cc12 (stereo not drawn)	i	85*	13	15	4	.	i
CSc1ccc2c(c1)N(CCC1CCCCN1C)c1ccccc1S2 (stereo not drawn)	i	51*	55*	21	72*	16	i
COc1cccc(-c2sc3ccc(OC)cc3c2C#CC2(O)CCCCC2)c1	i	-10	23	.	17	-5	.
CSc1ccc(CCNC(=O)C2CCCN(c3ncnc4c3nc3n4CCCCC3)C2)cc1 (stereo not drawn)	i	-5	17	-76	9	2	.
CO[C@@H](CN(C)C(=O)C1CC1)[C@@H](C)CN(C(=O)Nc1ccc(C(F)(F)F)cc1)[C@H](C)CO	.	-6	.	.	.	3	.
O=C(CNC1CCCC1)Nc1ccc(N2CCCCCC2)cc1	i	78*	-2	21	13	.	i
CN(C)C(=O)c1cccc(-c2cnc3c(NC=O)cc(-c4cc(F)c(F)c(F)c4)cn23)c1	i	-31	.	.	.	6	.
CO[C@@H]1CN(C)C(=O)c2cccc(C#N)c2OC[C@H]2O[C@H](CC[C@H]2OC)CCN(C)C(=O)[C@H]1C	.	-6	.	.	.	-17	.
Cc1noc(C)c1NC(=O)N(C)C[C@H]1Oc2ncc(C#CC(C)C)cc2C(=O)N([C@@H](C)CO)C[C@H]1C	.	2	.	.	.	-12	.
CCCCCCCCCCCCCCCC[N+](C)(C)Cc1ccc(F)cc1	i	91*	.	.	.	.	26µM*
CC1(C)Cc2c(c(N3CCCC3)nc3sc4c(N5CCN(CCO)CC5)ncnc4c23)CO1	i	58*	1	7	24	25	i
O=C1C(CSCc2ccccc2)NC(=S)N1c1ccccc1 (stereo not drawn)	i	56*	-13	0	7	7	i
COCC1CCN(C(=O)c2cc(COc3ccc(OC)c4ccccc34)on2)C1 (stereo not drawn)	i	-7	28	-43	-4	-1	.
COc1ccc(-c2nc(CN3CCN(c4cc(C)nc(C)c4)CC3)c(C)o2)c2ccccc12	.	82*	8	25	24	39	i
CN(C)CCCN(C(=O)c1ccc2c(c1)CCCC2)c1nc2cc3c(cc2s1)OCO3	i	71*	20	25	37	39	i
COc1ccccc1-c1ccc([C@H]2[C@@H](CO)N[C@@H]2CNC(=O)C2CCCC2)cc1	.	-30	.	.	.	.	.
Cc1ccc(C)n1-c1nnc(N2CCC(C(=O)NCCCN3CCN(C)CC3)CC2)s1	i	70*	25	-1	8	-5	i
Clc1ccc2[nH]c3c(c2c1)CNCC3	i	65*	4	1	10	11	i
Cc1cc(N/N=C/c2ccccc2O)c2ccccc2n1	i	102*	30	23	4	104*	i
SMILES	Neddyl block	RAD52 anneal inh	Apaf1 inhib	FID counter	UBC13 polyUb	RAD54 inh	RAD52 DNA ctr
O=C(c1cccc(S(=O)(=O)N2CCOCC2)c1)N(Cc1nnc(-c2ccccc2Cl)o1)C1CC1	i	-6	1	.	-5	-5	.
COc1ccc(NC(=O)O[C@@H](C)[C@@H]2CN3CCc4c([nH]c5ccc(-c6ccc(OC)cc6)cc45)[C@@H]3C[C@@H]2N(C)C(=O)Nc2ccc(OC)cc2)cc1	i	53*	.	.	.	-4	i
c1ccc(N2CCN(Cc3nc4ccccc4[nH]3)CC2)nc1	i	-6	5	-7	2	-5	.
COc1ccc(C2NCCc3c2[nH]c2ccccc32)cc1COc1ccc(F)cc1 (stereo not drawn)	i	85*	-6	25	47*	.	i
CCCCCCCCCCCCCCC(O)C[N+](C)(CCO)CCO (stereo not drawn)	i	85*	.	.	.	.	?
COc1cc(/C=C2\SC(=O)N(CCN)C2=O)ccc1OS(=O)(=O)c1cc(C)ccc1C	i	84*	.	25	.	.	i
COc1ccc2cc3[n+](cc2c1OC)CCc1cc2c(cc1-3)OCO2	i	75*	39	0	-36	72*	i
Cc1ccccc1C(=O)Nc1c(C(=O)N(CCN(C)C)Cc2ccco2)oc2ccccc12	i	-16	-7	20	9	2	.
Cc1nc2c(C)c(C)c(C)c(C)c2nc1C	i	4	-4	-1	7	-6	.
S=C(NCc1ccccc1)Nc1cccc2cnccc12	i	-6	4	-3	-6	-9	.
O=[N+]([O-])c1ccc(COc2ccccc2CN2CCCC2)cc1	i	77*	.	.	.	9	i
c1cncc(Nc2c3ccccc3nc3ccccc23)c1	i	59*	6	37*	-23	78*	i
CO[C@H]1CN(C)C(=O)c2cc(NC(=O)Nc3ccccc3F)ccc2OC[C@H](C)N(C)C[C@@H]1C	.	-1	.	.	.	3	.
CO[C@@H]1CN(C)C(=O)c2ccc(NC(=O)Nc3c(C)noc3C)cc2OC[C@@H](C)N(C)C[C@@H]1C	.	1	.	.	.	-5	.
CCC[C@H](CN[C@@H](CNC)[C@H](C)O)NCCc1ccc(OC)cc1	i	8	-5	0	11	3	.
CCOc1cc2[nH]c(=S)n(Cc3ccc(C(=O)NCCN(CC)CC)cc3)c(=O)c2cc1OCC	i	53*	15	29	25	45	i
COc1ccc(-c2noc(CCC(=O)NC3CCN(Cc4ccccc4)CC3)n2)cc1	i	.	12	13	9	.	.
CN(C)Cc1c(OC(=O)c2ccc(N)cc2)ccc2ccccc12	i	59*	.	.	.	-3	i
C[C@]12CC[C@H](O)CC1=CCC1C2CC[C@@]2(C)C1CC[C@@H]2NC(=O)[C@@H](N)Cc1cnc[nH]1 (stereo partly drawn)	i	80*	.	.	.	-9	i
COc1ccc(N)cc1NC(=O)CN1CCCC1	i	79*	7	1	-4	43	i
COc1cc2nc(Nc3cccc(F)c3)nc(N)c2cc1OC	i	61*	11	30	25	36	i
COc1cccc2c(N/N=C/c3ccccc3)cc(C)nc12	i	1	11	-19	-3	3	.
C1CCCCCC(NCCN2CCNCC2)CCCCC1	i	64*	-3	17	2	.	i

Screening data as filed in PubChem.
